Screening data: PubChem, several laboratories
Sampled rows, rich in hits. Any-hit rate of the full collection: about 1.9%.
GPR7 antagonist: antagonists of human GPR7 (neuropeptides B/W receptor 1); P48145; GPR7-expressing cells, fluorescence antagonist assay; inhibition, % at 4.4 µM; 290,000 tested, 1.1% active; AID 1861; in the data active = inhibition above about 16%, passing the limit was not always enough;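 also: cells stimulated with the agonist NPW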
NS3 helicase inh: HCV NS3 helicase inhibition; NS3 helicase DNA unwinding, Cy5 molecular beacon fluorescence; inhibition, % at 10.9 µM; 290,000 tested, 0.56% active; AID 1800;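 active = inhibition above the mean of all tested compounds plus 3 SD, set per campaign, cut at about 35% in these data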
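Compound dosing – single dose, 10.9 µM nominal final, DMSO 0.8% final · System – NS3 helicase fragment of HCV · Buffer or medium – MOPS pH 6.5, MgCl2, DTT, Tween20, BSA · Signal – Cy5 beacon fluorescence read at start and 1 h · Also added – annealed dual-labelled DNA beacon duplex, ATP-started · Schedule – 1 h at 25 °C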
DNA FID counter-1: fluorescent intercalator displacement, NS3 helicase counter-screen; AID 1845; DNA fluorescent intercalator displacement, fluorescence; inhibition, % at 7.9 µM; 290,000 tested, 0.17% active;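 also: higher means more ethidium bromide displaced from hairpin DNA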
HCV core dimer: blocks dimerization of HCV core protein; 300,000 tested, 0.33% active; TR-FRET GST/Flag-core106 dimerization, 1536-well; inhibition, % at 5 µM;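 active = inhibition above the mean of all tested compounds plus 3 SD, set per screening campaign, cut at about 45% in these data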
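System – GST-tagged and Flag-tagged HCV core protein residues 1-106 · Repeats – one well for each compound · Technique – TR-FRET 671 and 617 nm emission · Doses – one concentration, 5 µM, in 0.5% DMSO · Times – 4 h, 22.5 °C incubation · Also added – Eu donor and XL665 acceptor anti-tag antibodies · Measure – percent inhibition of core106 dimerization signal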
pCIP destab: lowers stability of the mouse p/CIP coactivator protein. F442A p/CIP-EGFP cells, EGFP fluorescence, 16 h. decrease of EGFP signal, % at 10 µM. 290,000 tested, 0.01% active. AID 1984;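 active = EGFP signal decrease of at least 30% at 10 µM or well 3 SD below plate mean, unless failing retest; inactive = the rest, including hits failing retest or dose response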
NS3 hel confirm: HCV NS3 helicase inhibition, confirmation assay. shares compounds with NS3 helicase inh. NS3 helicase DNA unwinding, Cy5 molecular beacon fluorescence. inhibition, % at 10.9 µM. 1,600 tested, 31% active. AID 1943;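 active = inhibition above the mean of all tested compounds plus 3 SD, cutoff set per campaign, cut at about 36% in these data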
DNA FID counter-2: displaces DNA intercalator in HCV helicase counter-screen. 1,600 tested, 4% active. AID 1945. shares compounds with NS3 helicase inh. inhibition, % at 7.9 µM. DNA fluorescent intercalator displacement, fluorescence;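 also: higher means more displacement of ethidium bromide from the DNA hairpin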
GPR7 antag cf: human GPR7 antagonism, confirmation assay | shares compounds with GPR7 antagonist | GPR7-expressing cells, calcium fluorescence antagonist mode | inhibition, % at 4.4 µM | 2,400 tested, 52% active; in the data active = inhibition above about 24%;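 also: stimulated with the GPR7 agonist NPW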
MCHR1 antag: antagonizes human MCHR1, a GPR7 antagonist counter-screen | shares compounds with GPR7 antagonist | MCHR1-expressing cells, fluorescence antagonist assay | inhibition, % at 4.4 µM | 2,400 tested, 62% active; in the data active = inhibition above about 22%
Hits are given with their value; – = inactive; · = not tested or not shown. Rule as the data show it, unless noted: active = inhibition above about 37%; inactive = the rest.

SMILES	GPR7 antagonist	NS3 helicase inh	DNA FID counter-1	HCV core dimer	pCIP destab	NS3 hel confirm	DNA FID counter-2	GPR7 antag cf	MCHR1 antag
Cc1ccc(-c2csc(NC(=O)c3ccc(Br)cc3)c2C(=O)O)cc1	40	42	–	–	–	69	–	62	46
C#CCN1C(=O)S/C(=C\c2ccc(-c3ccc(Cl)c(C(=O)O)c3)o2)C1=O	–	40	–	–	–	56	–	·	·
Cc1cc(/C=N/NC(=O)C(O)(c2ccccc2)c2ccccc2)c(C)n1-c1cccc(C(=O)O)c1	–	51	–	–	–	72	–	·	·
O=[N+]([O-])c1ccc(N2CCN(S(=O)(=O)c3ccccc3)CC2)cc1NCC1CCCO1 (configuration not stated)	–	–	–	–	–	·	·	·	·
COc1ccccc1CNC(=O)CSc1nc(-c2ccccc2)cn1N	27	–	–	–	–	·	·	–	–
CCc1c(C)sc(NC(=O)Cc2ccccc2OC)c1C(=O)N1CCOCC1	–	–	–	–	–	·	·	·	·
O=C(Nc1cccc2ccccc12)c1ccccc1	–	–	–	–	–	·	·	·	·
CC(=O)c1ccc(S(=O)(=O)NCCc2csc(-c3cccnc3)n2)cc1	–	–	–	–	–	·	·	·	·
C/C(=N\NC(=O)CCn1nnc2ccccc21)c1ccco1	21	–	–	–	–	·	·	–	–
O=C(CN1CCOc2ccccc21)NC1CCCCCCC1	25	62	–	–	·	–	–	–	–
O=C(C(Cc1ccccc1)n1cccc1)N1CCN(Cc2ccccc2)CC1 (configuration not stated)	25	42	–	–	–	–	–	–	–
COc1ccc(C2C(C#N)=C(N)N(c3sc4c(c3C#N)CCCC4)C3=C2C(=O)CC(C)(C)C3)cc1 (configuration not stated)	–	–	–	–	–	·	·	·	·
CCN(CC)CCNC(=O)c1cc(-c2ccco2)nc2ccccc12	–	–	–	–	–	·	·	·	·
CCC(C)C(NC(=O)C(C)NC(=O)CNC(=O)OC(C)(C)C)C(N)=O (configuration not stated)	–	–	–	–	–	·	·	·	·
O=C(CCCn1nnnc1CN1CCOCC1)N1CCC(c2ccc(F)cc2)C1 (configuration not stated)	–	–	–	–	–	·	·	·	·
O=C(c1ccc(Cl)c(S(=O)(=O)N2CCCCCC2)c1)N1CCCCC1	·	–	–	–	–	·	·	·	–
CC(=O)c1c(O)cc(=O)n(-c2ccccc2)c1-c1ccc(Cl)cc1	–	–	–	–	–	·	·	·	·
O=C(NC1CCCC1)C(c1ccccc1)N(Cc1ccco1)C(=O)Cc1cccs1 (configuration not stated)	42	–	–	–	–	·	·	35	–
CC(C(=O)O)N1C(=O)C2C3CC(C2C1=O)C1C(c2ccccc2)c2sc(=O)[nH]c2SC31 (configuration not stated)	–	75	–	–	–	–	–	·	·
Cc1ccc(CN2C(=O)CSC2c2ccc(F)cc2)cc1 (configuration not stated)	–	–	–	–	–	·	·	·	·
COc1ccc(Cc2nnc(NC(=O)c3ccc(F)cc3)s2)cc1OC	–	47	–	–	–	–	–	·	·
CC(C)c1ccc(OCC(=O)N(Cc2ccco2)C2CCS(=O)(=O)C2)cc1 (configuration not stated)	–	48	–	–	–	–	–	·	·
Cc1cc(C)n(NC(=S)NC2CCCC2)c(=O)c1C#N	–	–	–	–	–	·	·	·	·
CC(C)(C)CN1CCN(CC#Cc2ccccc2)CC1CCO (configuration not stated)	–	–	–	–	–	·	·	·	·
COC(=O)c1c(N)n(CCCN2CCOCC2)c2nc3ccccc3nc12	–	–	–	–	–	·	·	·	·
SMILES	GPR7 antagonist	NS3 helicase inh	DNA FID counter-1	HCV core dimer	pCIP destab	NS3 hel confirm	DNA FID counter-2	GPR7 antag cf	MCHR1 antag
O=C(N/N=C/c1cc([N+](=O)[O-])ccc1O)c1cccc2ccccc12	27	40	–	–	–	–	–	–	–
CCN1C(=O)/C(=C2/C=CC=CN2C)SC1=S	–	–	–	–	–	·	·	·	·
O=C(O)CN1C(=O)/C(=C/C=C/c2ccccc2)SC1=S	–	–	–	–	–	·	·	·	·
CCC(C)[C@H](NC(=O)C1(c2ccccc2)CCN(C(=O)OC(C)(C)C)CC1)C(=O)N[C@@H](C(=O)O)c1ccccc1 (some centres not stated)	27	47	–	–	–	–	–	–	–
Oc1c(Br)cc(Br)cc1/C=N/n1c(-c2ccccc2)n[nH]c1=S	–	–	–	–	–	·	·	·	·
COc1ccc(C(C(=O)NC2CCCC2)N(C(=O)c2snc(-c3ccc(F)cc3)c2N)c2ccc(F)cc2)cc1 (configuration not stated)	–	–	–	–	–	·	·	·	·
OC(CNC1Cc2ccccc2C1)COc1ccc(F)cc1 (configuration not stated)	22	37	–	–	–	–	–	–	–
O=C(NCC(=O)N(Cc1ccco1)C(C(=O)NC1CCCC1)c1ccncc1)c1cccs1 (configuration not stated)	–	–	–	–	–	·	·	·	·
O=C(c1ccc(Br)o1)N1CCN(CCc2ccncc2)CC1	–	–	–	–	–	·	·	·	·
CCOc1cc(/C=C2\C(=N)N3N=C(S(C)(=O)=O)SC3=NC2=O)ccc1OCCOc1cccc(OC)c1	–	–	–	–	–	·	·	·	·
O=C(Nc1cccc2ccccc12)c1ccc([N+](=O)[O-])cc1	42	41	–	–	–	–	–	–	–
C=CCOn1c(=O)c(-c2ccc(OCC)cc2)[n+]([O-])c2ccccc21	–	–	–	–	–	·	·	·	·
O=C1/C(=C\c2cc(Cl)c(O)c(Cl)c2)SC(=S)N1Cc1ccccc1	60	41	–	·	–	66	–	100	111
CC(=C\c1ccccc1)/C=C1/SC(=S)N(CCCC(=O)O)C1=O	39	59	–	·	–	61	–	–	–
CCC(C(=O)Nc1ccc(C)cc1)c1ccccc1 (configuration not stated)	–	–	–	–	–	·	·	·	·
CCCOc1ccc(N2C(=O)CC(N3CCN(c4nc5ccccc5s4)CC3)C2=O)cc1 (configuration not stated)	41.8	–	–	–	–	·	·	–	33.5
Cc1ccc(-c2ccc(C3C(C#N)=C(N)Oc4n[nH]c(C)c43)o2)cc1 (configuration not stated)	26	40	–	–	–	–	–	49	72
O=C(O)CN1C(=O)/C(=C\c2cc(Br)ccc2OCc2ccc(Cl)cc2Cl)SC1=S	–	76	–	–	–	86	52	·	·
